In ChEMBL document CHEMBL2429850, “In vitro and in vivo effects of (-)-epigallocatechin 3-O-gallate on Leishmania amazonensis” (J Nat Prod, 2013):
Activity calls are given as the source filed them. No cut-off for these calls is given here.

What was measured:
[1] = test system: Leishmania amazonensis; experiment: Antileishmanial activity against stationary-phase promastigotes of Leishmania amazonensis MHOM/BR/75/LTB0016 infected in BALB/c mouse assessed as reduction of parasite burden at 30 mg/kg, po administered 5 times per week; type: functional, organism-based; parameters: dose 30 mg/kg
Procedure, shortened: (§1)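 BALB/c mice (five per group, specific pathogen-free) infected intradermally in the right ear with 2 × 106 L. amazonensis promastigotes. Compound diluted in PBS, given orally at 30 mg/kg/day once daily, five times a week, until day 52. Controls received oral sterile PBS. Meglumine antimoniate 30 mg/kg/day ip served as positive control. Lesions measured twice weekly by dial caliper. Parasite load from excised, weighed, minced ears by limiting dilution in Schneider's medium with 10% FCS; growth read after 7 days at 26 °C. n = 5 ears.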

[2] = test system: Leishmania amazonensis; experiment: Antileishmanial activity against intracellular amastigotes of Leishmania amazonensis MHOM/BR/75/LTB0016 infected in Swiss mouse peritoneal macrophages assessed as inhibition of infection index after 72 hrs by light microscopic analysis; type: functional, organism-based
Procedure, shortened: (§2)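 Peritoneal macrophages from Swiss mice (6−8 weeks), plated in RPMI at 2 × 10^6 cells/mL, infected with L. amazonensis promastigotes (MOI 3.0) for 3 h at 37 °C, 5% CO2; free parasites washed off. Infected cells incubated with compound (3, 6, and 12 μM) or PBS vehicle for 72 h. Light microscopy, ≥200 cells per coverslip in duplicate. Infection index = % infected macrophages × amastigotes/total macrophages. IC50 by logarithmic regression. Three independent experiments; pentamidine (12 μM) reference.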

[3] = test system: Mus musculus; experiment: Toxicity in stationary-phase promastigotes of Leishmania amazonensis MHOM/BR/75/LTB0016 infected BALB/c mouse assessed as serum aspartate aminotransferase level at 30 mg/kg, po administered 5 times per week; type: organism-based; parameters: dose 30 mg/kg, route oral; conditions: in vivo
Procedure, shortened: (§3)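 Infected BALB/c mice (2 × 10^6 promastigotes intradermally, ear) were dosed orally at 30 mg/kg/day in PBS, once daily, five times a week, to day 52. The PBS-treated group served as control. Serum was collected at euthanasia, and ALT, AST and creatinine were measured with colorimetric kits. n = 5.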

[4] = Selectivity index, ratio of IC50 for Swiss mouse peritoneal macrophages to IC50 for intracellular amastigotes of Leishmania amazonensis MHOM/BR/75/LTB0016
Procedure, shortened: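 Ratio of the macrophage IC50 (AlamarBlue, 72 h) to the intracellular amastigote IC50 (infection index, 72 h).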

[5] = test system: Mus musculus; experiment: Toxicity in stationary-phase promastigotes of Leishmania amazonensis MHOM/BR/75/LTB0016 infected BALB/c mouse assessed as serum alanine aminotransferase level at 30 mg/kg, po administered 5 times per week; type: organism-based; parameters: dose 30 mg/kg, route oral; conditions: in vivo; procedure, shortened: as §3
[6] = Cytotoxicity against Swiss mouse peritoneal macrophages after 72 hrs by Alamar blue assay; type: cell-based; conditions: Peritoneal macrophage cell
Procedure, shortened: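 Swiss mouse peritoneal macrophages (2 × 10^6 cells/mL) adhered 1 h at 37 °C, 5% CO2; nonadherent cells washed off. Exposed to compound (3 to 3000 μM) for 72 h, washed, then AlamarBlue (10% v/v) for 12 h at 37 °C. Absorbance read at 570 nm. IC50 by logarithmic regression. 0.1% Triton X-100 lysis as positive control; PBS vehicle control; three independent experiments.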

[7] = test system: Leishmania amazonensis; experiment: Antileishmanial activity against stationary-phase promastigotes of Leishmania amazonensis MHOM/BR/75/LTB0016 infected in BALB/c mouse assessed as reduction of lesion size at 30 mg/kg, po administered 5 times per week; type: functional, organism-based; parameters: dose 30 mg/kg; procedure, shortened: as §1
[8] = test system: Mus musculus; experiment: Toxicity in stationary-phase promastigotes of Leishmania amazonensis MHOM/BR/75/LTB0016 infected BALB/c mouse assessed as serum creatinine level at 30 mg/kg, po administered 5 times per week; type: organism-based; parameters: dose 30 mg/kg, route oral; conditions: in vivo; procedure, shortened: as §3
[9] = test system: Leishmania amazonensis; experiment: Antileishmanial activity against intracellular amastigotes of Leishmania amazonensis MHOM/BR/75/LTB0016 infected in Swiss mouse peritoneal macrophages assessed as growth inhibition at 12 uM after 72 hrs; type: functional; conditions: MHOM/BR/75/LTB0016, 72 h, read-out: GI; procedure, shortened: as §2
[10] = Selectivity index, ratio of CC50 for Balb/c mouse peritoneal macrophages to IC50 for promastigotes of Leishmania amazonensis IFLA/BR/1967/PH-8; type: functional

| SMILES | Activity [1] | inhibition [2] | IC50 ([2]; MHOM/BR/75/LTB0016, 72 h) | Activity [3] | Ratio IC50 [4] | Activity [5] | IC50 [6] | Activity [7] | Activity [8] | inhibition of growth at 12 µM [9] | Ratio CC50/IC50 [10] |
| --- | --- | --- | --- | --- | --- | --- | --- | --- | --- | --- | --- |
| O=C(O[C@@H]1Cc2c(O)cc(O)cc2O[C@@H]1c1cc(O)c(O)c(O)c1)c1cc(O)c(O)c(O)c1 [EPIGALOCATECHIN GALLATE] | Active | Dose-dependent effect | 1.6 µM | Non-toxic | 129.4 | Non-toxic | 436 µM | Active | Non-toxic | 83.6% |  |
| CCCCCCCCCCCCCCCCOP(=O)([O-])OCC[N+](C)(C)C [MILTEFOSINE] |  |  |  |  |  |  |  |  |  |  | 28.9 |
